Experimental findings from ChEMBL document CHEMBL2390869, “Evolution of novel tricyclic CRTh2 receptor antagonists from a (E)-2-cyano-3-(1H-indol-3-yl)acrylamide scaffold” (Bioorg Med Chem Lett, 2013) are described below.

In experiment [1] the target is T1, Prostaglandin D2 receptor 2 (Homo sapiens, UniProt Q9Y5Y4).
T1 sequence (Q9Y5Y4 whole entry): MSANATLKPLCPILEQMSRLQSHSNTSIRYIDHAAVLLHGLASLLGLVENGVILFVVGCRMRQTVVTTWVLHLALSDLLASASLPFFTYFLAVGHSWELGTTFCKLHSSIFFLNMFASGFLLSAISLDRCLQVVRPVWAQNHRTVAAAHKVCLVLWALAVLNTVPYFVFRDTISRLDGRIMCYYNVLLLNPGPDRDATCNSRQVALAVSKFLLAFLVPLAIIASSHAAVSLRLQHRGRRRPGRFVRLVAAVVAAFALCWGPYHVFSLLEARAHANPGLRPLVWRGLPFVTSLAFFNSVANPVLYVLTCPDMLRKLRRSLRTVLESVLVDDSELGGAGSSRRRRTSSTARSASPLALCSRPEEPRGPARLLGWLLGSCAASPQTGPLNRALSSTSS
Kind of experiment: Displacement of [3H]PGD2 from human CRTh2 receptor. An outline of the steps: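 Human CRTh2 binding assay run in assay buffer. IC50 reported as the mean of at least three experiments.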
(In general: In a radioligand displacement assay an active substance lowers the binding of a labelled ligand.)

Experiment [2] concerns the target T1, Prostaglandin D2 receptor 2. Kind of experiment: Antagonist activity at PGD2-induced human CRTh2 receptor activation expressed in HEK293 cells assessed as intracellular Ca2+ liberation by FLIPR assay. It is filed as functional, cell-based. The procedure, abridged: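 HEK-293 cells stably expressing human CRTh2 were stimulated with PGD2. Antagonism of intracellular Ca2+ liberation was read by FLIPR. IC50 is the mean of at least three experiments.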

The structures appear in SMILES notation.

As a reminder, the IC50 is the concentration that inhibits the measured activity by half.

Molecule `O=C(O)Cn1c2ccccc2c2cc(C(=O)Nc3ccccc3)ccc21` gave an IC50 in experiment [1] of 490 nM. On the same count and under the same terms, under `Cc1ccc2c(/C=C(\C#N)C(=O)N(C)c3ccccc3)cn(CC(=O)O)c2c1` stands 690 nM.

With `CN(C(=O)/C(C#N)=C/c1cn(CC(=O)O)c2c(Cl)cccc12)c1ccccc1`, the IC50 in experiment [1] came out at 50 nM. Same read-out and setting: with `CN(C(=O)/C(C#N)=C/c1cn(CC(=O)O)c2cccc(Cl)c12)c1ccccc1` the figure was 5 nM; with `N#C/C(=C\c1cn(CCC(=O)O)c2ccccc12)C(=O)Nc1ccccc1`, 5900 nM. On the same count and under the same terms, with `CN(C(=O)/C(C#N)=C/c1cn(CC(=O)O)c2c(F)cccc12)c1ccccc1` the figure was 100 nM. For the molecule `C/C(=C(/C#N)C(=O)Nc1ccccc1)c1cn(CC(=O)O)c2ccccc12`, the IC50 in experiment [1] was 510 nM. On to `CCCCN(C(=O)/C(C#N)=C/c1cn(CC(=O)O)c2ccccc12)c1ccccc1`, for which the IC50 in experiment [1] is 20 nM. Same read-out and setting: under `O=C(O)Cn1c2c(c3ccccc31)CC(C(=O)Nc1ccccc1)CC2` (racemic) stands 145 nM; under `Cc1cccc2c1c(/C=C(\C#N)C(=O)N(C)c1ccccc1)cn2CC(=O)O`, 10 nM; under `Cc1ccc2c(c1)c(/C=C(\C#N)C(=O)N(C)c1ccccc1)cn2CC(=O)O`, 7 nM. Still for that read-out and setting: with `O=C(O)Cn1cc(/C=C/C(=O)Nc2ccccc2)c2ccccc21` the figure was 4400 nM; with `N#C/C(=C\c1cn(CC(=O)O)c2ccccc12)C(=O)N(c1ccccc1)C1CCCCC1`, 30 nM; with `Cc1cccc2c(/C=C(\C#N)C(=O)N(C)c3ccccc3)cn(CC(=O)O)c12`, 140 nM.

For `CN(C(=O)/C(C#N)=C/c1cn(CC(=O)O)c2ccc(F)cc12)c1ccccc1`, the IC50 in experiment [1] is 10 nM. The same measure, in the same setting: under `O=C(O)Cn1cc(/C=C(\Cl)C(=O)Nc2ccccc2)c2ccccc21` stands 560 nM; under `CN(C(=O)/C(C#N)=C/c1cn(CC(=O)O)c2ccc(Cl)cc12)c1ccccc1`, 7 nM; under `CC(=O)N1CCc2c(c3ccccc3n2CC(=O)O)C1`, 1600 nM. Still for that read-out and setting: under `CN(C(=O)/C(C#N)=C/c1cn(CC(=O)O)c2ccccc12)c1ccccc1` stands 15 nM; under `O=C(O)Cn1c2c(c3ccccc31)CN(C(=O)Cc1ccccc1)CC2`, 200 nM. Same read-out and setting: with `CN(C(=O)/C(C#N)=C/c1cn(CC(=O)O)c2cc(Cl)ccc12)c1ccccc1` the figure was 290 nM; with `N#C/C(=C\c1cn(CC(=O)O)c2ccccc12)C(=O)N1Cc2ccccc2Cc2ccccc21`, 7 nM. With `N#C/C(=C\c1cn(CC(=O)O)c2ccccc12)C(=O)Nc1cccc(Br)c1`, the half-maximal inhibitory concentration (IC50) in experiment [1] turned out to be 500 nM; in experiment [2] it was 600 nM. Consider `O=C(O)Cn1c2c(c3ccccc31)CN(C(=O)Nc1ccccc1)CC2`, for which, in experiment [1], the IC50 is 430 nM. Still for that read-out and setting: under `N#C/C(=C\c1cn(CC(=O)O)c2ccccc12)C(=O)N1CCc2ccccc21` stands 60 nM; under `N#C/C(=C\c1cn(CC(=O)O)c2ccccc12)C(=O)N(Cc1ccccc1)c1ccccc1`, 30 nM; under `N#C/C(=C\c1cn(CCCC(=O)O)c2ccccc12)C(=O)Nc1ccccc1`, 2600 nM. On the same count and under the same terms, with `CN(C(=O)/C(C#N)=C/c1cn(CC(=O)O)c2cccc(F)c12)c1ccccc1` the figure was 10 nM; with `CCCCCC(=O)N1CCc2c(c3ccccc3n2CC(=O)O)C1`, 210 nM.

On to `N#C/C(=C\c1cn(CC(=O)O)c2ccccc12)C(=O)Nc1ccccc1`, for which the IC50 in experiment [1] was found to be 430 nM. Same read-out and setting: with `N#C/C(=C\c1cn(CC(=O)O)c2ccccc12)C(=O)N(CCc1ccccc1)c1ccccc1` the figure was 10 nM; with `CN(C(=O)/C(C#N)=C/c1cn(CC(=O)O)c2cc(F)ccc12)c1ccccc1`, 45 nM.
